ChEMBL document CHEMBL1806447, “Semi-synthesis and antitumor activity of 6-isomers of 5, 8-O-dimethyl acylshikonin derivatives” (Eur J Med Chem, 2011)

Experiments:
MCF7 = assay: Antitumor activity against human MCF7 cells after 24 hrs by MTT assay; assay type: functional, cell-based; conditions: MCF7, 24 h
Procedure, shortened: (§1)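 Seeded at 5.0 × 10⁴ cells/mL and cultured 24 h, then exposed 24 h to serial dilutions made from a DMSO solution. MTT (5 mg/mL) added for 4 h, formazan dissolved in DMSO, A570 read. IC50 taken by linear regression of concentration-response curves; mean of at least three independent experiments.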

[1] = Cytotoxicity against human HSF cells after 24 hrs by MTT assay; assay type: cell-based; procedure, shortened: as §1
MDA-MB-231 = assay: Antitumor activity against human MDA-MB-231 cells after 24 hrs by MTT assay; assay type: functional, cell-based; conditions: MDA-MB-231, 24 h; procedure, shortened: as §1
HCT-15 = assay: Antitumor activity against human HCT15 cells after 24 hrs by MTT assay; assay type: functional, cell-based; conditions: HCT-15, 24 h; procedure, shortened: as §1
L929 = assay: Cytotoxicity against mouse L929 cells after 24 hrs by MTT assay; assay type: cell-based; conditions: L929, 24 h; procedure, shortened: as §1
K562 = assay: Antitumor activity against human K562 cells after 24 hrs by MTT assay; assay type: functional, cell-based; conditions: K562, 24 h; procedure, shortened: as §1
CNE = assay: Antitumor activity against human CNE cells after 24 hrs by MTT assay; assay type: functional, cell-based; procedure, shortened: as §1
Mus musculus = assay: Toxicity in KM mouse harboring mouse S180 cells xenograft assessed as body weight change at 25 mg/kg, ip administered qd for 9 days measured on 10th day (reference value: +39.1%); assay type: organism-based, CCRF S-180; design: dose 25 mg/kg, route intraperitoneal; conditions: in vivo, 216 h
Procedure, shortened: (§2)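 S-180 sarcoma cells (2 × 10⁶ in 0.2 ml saline) injected subcutaneously at the femur of male SPF KM mice, seven weeks old, 18–22 g; groups of 10. Dosing began 24 h later, i.p. once daily for 9 days, in 0.5% DMSO/1% Tween 80 diluted with saline; controls received vehicle. Body weight followed; tumors excised and weighed on day 10. Inhibition = (control − treated mean tumor weight)/control × 100%.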

CCRF S-180 [2] = assay: Antitumor activity against mouse S180 cells xenografted in KM mouse assessed as decrease in tumor weight at 25 mg/kg, ip administered qd for 9 days measured on 10th day (reference value: 2.07+/- 0.42g); assay type: functional; conditions: route intraperitoneal; procedure, shortened: as §2
CCRF S-180 [3] = assay: Antitumor activity against mouse S180 cells xenografted in KM mouse assessed as tumor weight inhibition rate at 25 mg/kg, ip administered qd for 9 days measured on 10th day; assay type: functional; conditions: CCRF S-180, ip, 216 h, route intraperitoneal; procedure, shortened: as §2

Compound: COc1cc([C@@H](CC=C(C)C)OC(=O)C(C)C)c(OC)c2c1C(=O)C=CC2=O
- IC50 (MCF7): 3.7 µM
- IC50 [1]: 69.3 µM
- IC50 (MDA-MB-231): 2.8 µM

Compound: CCCC(=O)O[C@H](CC=C(C)C)c1cc(OC)c2c(c1OC)C(=O)C=CC2=O
- IC50 (MCF7): 5.1 µM
- IC50 [1]: 86.3 µM
- IC50 (MDA-MB-231): 4.3 µM

Compound: COc1ccc(CC(=O)O[C@H](CC=C(C)C)c2cc(OC)c3c(c2OC)C(=O)C=CC3=O)cc1
- IC50 (MCF7): 5.5 µM
- IC50 [1]: > 100 µM
- IC50 (MDA-MB-231): 2.3 µM

Compound: COc1cc([C@@H](CC=C(C)C)OC(=O)C2CCOC2)c(OC)c2c1C(=O)C=CC2=O (stereo partly specified)
- IC50 (MCF7): 1.1 µM
- IC50 [1]: 69.4 µM
- IC50 (MDA-MB-231): 0.2 µM

Compound: COc1cc([C@@H](CC=C(C)C)OC(C)=O)c(OC)c2c1C(=O)C=CC2=O
- IC50 (MCF7): 4.9 µM
- IC50 [1]: > 100 µM
- IC50 (HCT-15): 19.3 µM
- IC50 (L929): > 100 µM
- IC50 (MDA-MB-231): 3.4 µM
- IC50 (K562): 15.3 µM
- IC50 (CNE): 58 µM

Compound: COc1ccc(OC)c2c1C(=O)C=C([C@@H](CC=C(C)C)OC(C)=O)C2=O
- IC50 (HCT-15): 29.6 µM
- IC50 (L929): > 100 µM
- IC50 (MDA-MB-231): 7.2 µM
- IC50 (CNE): 23.1 µM

Compound: COc1ccc(C(=O)O[C@H](CC=C(C)C)c2cc(OC)c3c(c2OC)C(=O)C=CC3=O)cc1
- IC50 (MCF7): 8.3 µM
- IC50 [1]: 88.3 µM
- IC50 (MDA-MB-231): 1.4 µM

Compound: COc1ccc(/C=C/C(=O)O[C@H](CC=C(C)C)c2cc(OC)c3c(c2OC)C(=O)C=CC3=O)cc1OC
- IC50 (MCF7): 7.7 µM
- IC50 [1]: > 100 µM
- IC50 (MDA-MB-231): 5 µM

Compound: COc1ccc(OC)c2c1C(=O)C=C([C@@H](CC=C(C)C)OC(=O)C1CCCO1)C2=O (stereo partly specified)
- IC50 (HCT-15): 12.7 µM
- IC50 (L929): > 100 µM
- IC50 (MDA-MB-231): 2.1 µM
- IC50 (CNE): 16.5 µM

Compound: O=c1[nH]cc(F)c(=O)[nH]1 [FLUOROURACIL]
- Activity (Mus musculus): 34.7%
- Activity (CCRF S-180 [2]): 1.11 g
- inhibition in vivo at 25 mg/kg (CCRF S-180 [3]): 46.5%

Compound: COc1cc([C@@H](CC=C(C)C)OC(=O)/C=C/c2ccccc2)c(OC)c2c1C(=O)C=CC2=O
- IC50 (MCF7): 3.9 µM
- IC50 [1]: > 100 µM
- IC50 (MDA-MB-231): 2.4 µM

Compound: COc1ccccc1C(=O)O[C@H](CC=C(C)C)c1cc(OC)c2c(c1OC)C(=O)C=CC2=O
- IC50 (MCF7): 21.3 µM
- IC50 [1]: > 100 µM
- IC50 (MDA-MB-231): 4.4 µM

Compound: CC(C)=CC[C@@H](O)C1=CC(=O)c2c(O)ccc(O)c2C1=O [SHIKONIN]
- IC50 (HCT-15): 7.3 µM
- IC50 (L929): 3.2 µM
- IC50 (MDA-MB-231): 6.6 µM
- IC50 (CNE): 0.7 µM

Compound: COc1cc([C@@H](CC=C(C)C)OC(=O)c2cccnc2)c(OC)c2c1C(=O)C=CC2=O
- IC50 (MCF7): 17.4 µM
- IC50 [1]: 91.7 µM
- IC50 (MDA-MB-231): 6 µM

Compound: COc1cc([C@@H](CC=C(C)C)OC(=O)c2ccco2)c(OC)c2c1C(=O)C=CC2=O
- IC50 (MCF7): 2.7 µM
- IC50 [1]: > 100 µM
- IC50 (MDA-MB-231): 1.3 µM

Compound: COc1cc([C@@H](CC=C(C)C)OC(=O)c2ccncc2)c(OC)c2c1C(=O)C=CC2=O
- IC50 (MCF7): 6.3 µM
- IC50 [1]: > 100 µM
- IC50 (MDA-MB-231): 1.2 µM

Compound: CCC(C)C(=O)O[C@H](CC=C(C)C)c1cc(OC)c2c(c1OC)C(=O)C=CC2=O (stereo partly specified)
- IC50 (MCF7): 4.5 µM
- IC50 [1]: 93.6 µM
- IC50 (MDA-MB-231): 5.9 µM

Compound: COc1cc([C@H](O)CC=C(C)C)c(OC)c2c1C(=O)C=CC2=O
- IC50 (MCF7): 9.2 µM
- IC50 [1]: 79.6 µM
- IC50 (MDA-MB-231): 4.1 µM

Compound: COc1cc([C@@H](CC=C(C)C)OC(=O)c2ccoc2)c(OC)c2c1C(=O)C=CC2=O
- IC50 (MCF7): 1.3 µM
- IC50 [1]: > 100 µM
- IC50 (MDA-MB-231): 0.4 µM

Compound: COc1cc([C@@H](CC=C(C)C)OC(=O)c2ccc([N+](=O)[O-])cc2)c(OC)c2c1C(=O)C=CC2=O
- IC50 (MCF7): 15.2 µM
- IC50 [1]: > 100 µM
- IC50 (MDA-MB-231): 16.8 µM

Compound: C/C=C/C(=O)O[C@H](CC=C(C)C)c1cc(OC)c2c(c1OC)C(=O)C=CC2=O
- IC50 (MCF7): 3.3 µM
- IC50 [1]: 74.9 µM
- IC50 (MDA-MB-231): 1.5 µM

Compound: COc1cc([C@@H](CC=C(C)C)OC(=O)c2ccccc2)c(OC)c2c1C(=O)C=CC2=O
- IC50 (MCF7): 6.7 µM
- IC50 [1]: > 100 µM
- IC50 (MDA-MB-231): 2.2 µM

Compound: CCC(=O)O[C@H](CC=C(C)C)c1cc(OC)c2c(c1OC)C(=O)C=CC2=O
- IC50 (MCF7): 6.2 µM
- IC50 [1]: 78.6 µM
- IC50 (MDA-MB-231): 2.5 µM

Compound: COc1cc([C@@H](CC=C(C)C)OC(=O)CCc2ccccc2)c(OC)c2c1C(=O)C=CC2=O
- IC50 (MCF7): 5.9 µM
- IC50 [1]: > 100 µM
- IC50 (MDA-MB-231): 3.7 µM

Compound: COc1cc([C@@H](CC=C(C)C)OC(=O)C2CCCO2)c(OC)c2c1C(=O)C=CC2=O (stereo partly specified)
- IC50 (MCF7): 2.5 µM
- IC50 [1]: > 100 µM
- IC50 (HCT-15): 18.6 µM
- IC50 (L929): > 100 µM
- IC50 (MDA-MB-231): 0.6 µM
- IC50 (K562): 11.2 µM
- IC50 (CNE): 20.6 µM
